Laboratory results from ChEMBL document CHEMBL1255494, “In vivo comparison of the pharmacodynamic targets for echinocandin drugs against Candida species” (Antimicrob Agents Chemother, 2010).
Values after ≈ are worked out from the molar mass of the structure shown. *1 amine or outer side, *2 acyl side, *3 side chain or, on linkers, in order; H or OH if unused. Where a SMILES comes first, the peptide text is derived from it. Bridges are numbered along the chain shown (N, C = ends). [ ]: non-standard residue; d: D form. The star is where a group is joined. hTyr(3S-OH,4S-OH,3'-OSO3H) = N[C@H](C(=O)O)[C@H](O)[C@@H](O)c1ccc(O)c(OS(=O)(=O)O)c1; Orn(4R-OH,5R-OH) = O=C([C@H](C[C@@H](O)[C@@H](O)N[*:3])N[*:1])[*:2]; Pro(3S-OH,4S-Me) = C[C@H]1CN[C@H](C(=O)O)[C@H]1O; X1 = CCCCCOc1ccc(-c2cc(-c3ccc(C(=O)*)cc3)no2)cc1; Gln(3R-OH) = NC(=O)C[C@@H](O)[C@H](N)C(=O)O; Hyp = O=C(O)[C@@H]1C[C@@H](O)CN1

What was measured:
Candida albicans [1] = test: Antifungal activity against Candida albicans 580 after 24 hrs; assay type: functional; settings: Candida albicans, 580, 24 h
Method in brief: (§1)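 Broth microdilution per CLSI M27-A3 in RPMI 1640; inoculum 0.5 × 10³ to 2.5 × 10³ cells/ml, 35°C. […] Three separate occasions in duplicate, mean reported; C. krusei ATCC 6258 and C. parapsilosis ATCC 22019 as daily QC.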

Nakaseomyces glabratus [2] = test: Antifungal activity against Candida glabrata 32930 after 24 hrs; assay type: functional; settings: Nakaseomyces glabratus, 32930, 24 h; method in brief: as §1
Candida albicans [3] = test: Antifungal activity against Candida albicans 98-210 after 24 hrs; assay type: functional; settings: 98-210, 24 h; method in brief: as §1
Candida parapsilosis [4] = test: Antifungal activity against Candida parapsilosis infected in ICR Swiss mouse assessed log reduction in bacterial count […]; assay type: functional
Method in brief: (§2)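 Female ICR Swiss mice, neutropenic via cyclophosphamide s.c. (150 mg/kg day −4, 100 mg/kg day −1 and day +2), infected by tail-vein injection of clinical isolates 2 h before therapy. Intraperitoneal dosing every 24 h for 4 days, 4–6 dose levels from 0.078 to 160 mg/kg, 3 mice per regimen. Kidney CFU counted at 96 h. Sigmoid dose-effect fit gives static dose and 1 log kill dose relative to burden at start of therapy.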

Nakaseomyces glabratus [5] = test: Antifungal activity against Candida glabrata 33616 after 24 hrs; assay type: functional; settings: Nakaseomyces glabratus, 33616, 24 h
Method in brief: (§3)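 MICs by CLSI M27-A3 broth dilution in RPMI 1640, inoculum 0.5 × 10³ to 2.5 × 10³ cells/ml, 35°C. Read visually at 24 h as the lowest concentration giving ≥50% growth reduction versus control. Run on three occasions in duplicate and reported as the mean. C. krusei ATCC 6258 and C. parapsilosis ATCC 22019 served as QC strains.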

Nakaseomyces glabratus [6] = test: Antifungal activity against Candida glabrata infected in ICR Swiss mouse; assay type: functional; method in brief: as §2
[7] = Ratio of AUC (0 to 24 hrs) in Candida albicans infected neutropenic ICR Swiss mouse to MIC for Candida albicans at static dose after 24 hrs; assay type: functional
Method in brief: (§4)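 Neutropenic mice were infected iv and treated 2 h later. Four to six ip dose levels (0.078–160 mg/kg) were given every 24 h for 4 days, 3 mice per regimen. Kidney CFU were counted at 96 h. A sigmoid dose-effect model gave the static and 1-log-kill doses relative to burden at therapy start.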

[8] = Ratio of AUC (0 to 24 hrs) in Candida albicans infected neutropenic ICR Swiss mouse to MIC for Candida albicans at 1 log kill dose after 24 hrs; assay type: functional; method in brief: as §4
Candida albicans [9] = test: Antifungal activity against Candida albicans K1 after 24 hrs; assay type: functional; settings: K1, 24 h; method in brief: as §1
Nakaseomyces glabratus [10] = test: Antifungal activity against Candida glabrata 37661 after 24 hrs; assay type: functional; settings: Nakaseomyces glabratus, 37661, 24 h; method in brief: as §3
Candida albicans [11] = test: Antifungal activity against Candida albicans infected in ICR Swiss mouse; assay type: functional; method in brief: as §2
[12] = Ratio of AUC (0 to 24 hrs) in Candida glabrata infected neutropenic ICR Swiss mouse to MIC for Candida glabrata at 1 log kill dose after 24 hrs; assay type: functional; method in brief: as §4
[13] = Ratio of fAUC (0 to 24 hrs) in Candida glabrata infected neutropenic ICR Swiss mouse to MIC for Candida glabrata at 1 log kill dose after 24 hrs; assay type: functional
Candida parapsilosis [14] = test: Antifungal activity against Candida parapsilosis 20423.072 after 24 hrs; assay type: functional; settings: Lodderomyces parapsilosis, 20423.072, 24 h; method in brief: as §3
[15] = AUC (0 to 24 hrs) in Candida albicans infected neutropenic ICR Swiss mouse at 5 mg/kg, ip; assay type: ADME, organism-based; design: time < 24 hr, dose 5 mg/kg, route intraperitoneal; settings: plasma
Method in brief: (§5)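 Neutropenic female ICR Swiss mice (cyclophosphamide sc at 150 mg/kg on day −4, 100 mg/kg on day −1 and day +2) infected iv via tail vein with Candida; single ip doses of 5, 20 or 80 mg/kg. Serum drawn from 3 mice per time point at eight time points and assayed by microbiologic assay (C. albicans K1) or […]. Noncompartmental analysis; AUC by trapezoidal rule.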

Nakaseomyces glabratus [16] = test: Antifungal activity against Candida glabrata 34341 after 24 hrs; assay type: functional; settings: Nakaseomyces glabratus, 34341, 24 h; method in brief: as §3
Nakaseomyces glabratus [17] = test: Antifungal activity against Candida glabrata 5376 after 24 hrs; assay type: functional; settings: Nakaseomyces glabratus, 5376, 24 h; method in brief: as §1
Candida parapsilosis [18] = test: Antifungal activity against Candida parapsilosis 20385.079 after 24 hrs; assay type: functional; settings: Lodderomyces parapsilosis, 20385.079, 24 h; method in brief: as §3
Nakaseomyces glabratus [19] = test: Antifungal activity against Candida glabrata infected in neutropenic ICR Swiss mouse assessed log reduction in bacterial count […]; assay type: functional; method in brief: as §2
[20] = Ratio of AUC (0 to 24 hrs) in Candida glabrata infected neutropenic ICR Swiss mouse to MIC for Candida glabrata at static dose after 24 hrs; assay type: functional; method in brief: as §4
Candida parapsilosis [21] = test: Antifungal activity against Candida parapsilosis 20450.096 after 24 hrs; assay type: functional; settings: Lodderomyces parapsilosis, 20450.096, 24 h; method in brief: as §3
Candida parapsilosis [22] = test: Antifungal activity against Candida parapsilosis 20477.048 after 24 hrs; assay type: functional; settings: Lodderomyces parapsilosis, 20477.048, 24 h; method in brief: as §3
Nakaseomyces glabratus [23] = test: Antifungal activity against Candida glabrata 513 after 24 hrs; assay type: functional; settings: Nakaseomyces glabratus, 513, 24 h; method in brief: as §1
Nakaseomyces glabratus [24] = test: Fungistatic activity against Candida glabrata infected in neutropenic ICR Swiss mouse after 24 hrs; assay type: functional; method in brief: as §2
Candida albicans [25] = test: Antifungal activity against Candida albicans infected in ICR Swiss mouse assessed as log reduction in bacterial count […]; assay type: functional; method in brief: as §2
Candida parapsilosis [26] = test: Antifungal activity against Candida parapsilosis 20553.009 after 24 hrs; assay type: functional; settings: Lodderomyces parapsilosis, 20553.009, 24 h; method in brief: as §3
[27] = Ratio of fAUC (0 to 24 hrs) in Candida parapsilosis infected neutropenic ICR Swiss mouse to MIC for Candida parapsilosis at 1 log kill dose after 24 hrs; assay type: functional
Candida parapsilosis [28] = test: Antifungal activity against Candida parapsilosis 20519.069 after 24 hrs; assay type: functional; settings: Lodderomyces parapsilosis, 20519.069, 24 h; method in brief: as §3
Candida parapsilosis [29] = test: Fungistatic activity against Candida parapsilosis infected in neutropenic ICR Swiss mouse after 24 hrs; assay type: functional; method in brief: as §2
[30] = Ratio of AUC (0 to 24 hrs) in Candida parapsilosis infected neutropenic ICR Swiss mouse to MIC for Candida parapsilosis at static dose after 24 hrs; assay type: functional; method in brief: as §4
Nakaseomyces glabratus [31] = test: Antifungal activity against Candida glabrata 33609 after 24 hrs; assay type: functional; settings: Nakaseomyces glabratus, 33609, 24 h; method in brief: as §1
Nakaseomyces glabratus [32] = test: Antifungal activity against Candida glabrata 35315 after 24 hrs; assay type: functional; settings: Nakaseomyces glabratus, 35315, 24 h; method in brief: as §3
Candida parapsilosis [33] = test: Antifungal activity against Candida parapsilosis 20435.057 after 24 hrs; assay type: functional; settings: Lodderomyces parapsilosis, 20435.057, 24 h; method in brief: as §3
[34] = Ratio of AUC (0 to 24 hrs) in Candida parapsilosis infected neutropenic ICR Swiss mouse to MIC for Candida parapsilosis at 1 log kill dose after 24 hrs; assay type: functional; method in brief: as §4
[35] = AUC (0 to 24 hrs) in Candida albicans infected neutropenic ICR Swiss mouse at 20 mg/kg, ip; assay type: ADME, organism-based; design: time < 24 hr, dose 20 mg/kg, route intraperitoneal; settings: plasma; method in brief: as §5
Candida parapsilosis [36] = test: Antifungal activity against Candida parapsilosis infected in ICR Swiss mouse; assay type: functional; method in brief: as §2
Candida parapsilosis [37] = test: Antifungal activity against Candida parapsilosis 20557.012 after 24 hrs; assay type: functional; settings: Lodderomyces parapsilosis, 20557.012, 24 h; method in brief: as §3
Candida parapsilosis [38] = test: Antifungal activity against Candida parapsilosis 20477.078 after 24 hrs; assay type: functional; settings: Lodderomyces parapsilosis, 20477.078, 24 h; method in brief: as §3

CCCCCOc1ccc(-c2cc(-c3ccc(C(=O)N[C@H]4C[C@@H](O)[C@@H](O)NC(=O)[C@@H]5[C@@H](O)[C@@H](C)CN5C(=O)[C@H]([C@H](O)CC(N)=O)NC(=O)[C@H]([C@H](O)[C@@H](O)c5ccc(O)c(OS(=O)(=O)O)c5)NC(=O)[C@@H]5C[C@@H](O)CN5C(=O)[C@H]([C@@H](C)O)NC4=O)cc3)no2)cc1 [MICAFUNGIN] (X1-[Orn(4R-OH,5R-OH)]T[Hyp][hTyr(3S-OH,4S-OH,3'-OSO3H)][Gln(3R-OH)][Pro(3S-OH,4S-Me)]; lactam 1-C)
MIC (Candida albicans [1]): 0.008 µg/mL (≈ 0.0063 µM) | MIC (Nakaseomyces glabratus [2]): 0.008 µg/mL (≈ 0.0063 µM) | MIC (Candida albicans [3]): 0.016 µg/mL (≈ 0.0126 µM) | Activity (Candida parapsilosis [4]): 55.8 mg/kg | MIC (Nakaseomyces glabratus [5]): 0.25 µg/mL (≈ 0.197 µM) | Emax (Nakaseomyces glabratus [6]): 5.4 log10 CFU/kidneys | ED50 (Nakaseomyces glabratus [6]; Nakaseomyces glabratus): 3 mg/kg | Ratio [7]: 5299 | Ratio [8]: 10088 | MIC (Candida albicans [9]): 0.016 µg/mL (≈ 0.0126 µM) | MIC (Nakaseomyces glabratus [10]): 0.25 µg/mL (≈ 0.197 µM) | Emax (Candida albicans [11]): 7.2 log10 CFU/kidneys | ED50 (Candida albicans [11]; Candida albicans): 18.9 mg/kg | Ratio [12]: 3778 | Ratio [13]: 9.45 | MIC (Candida parapsilosis [14]): 0.25 µg/mL (≈ 0.197 µM) | AUC(0-t) at 24 h [15]: 138 µg·h/mL | MIC (Nakaseomyces glabratus [16]): 0.06 µg/mL (≈ 0.0472 µM) | MIC (Nakaseomyces glabratus [17]): 0.008 µg/mL (≈ 0.0063 µM) | MIC (Candida parapsilosis [18]): 0.5 µg/mL (≈ 0.394 µM) | Activity (Nakaseomyces glabratus [19]): 5.88 mg/kg | Ratio [20]: 1542 | MIC (Candida parapsilosis [21]): 0.25 µg/mL (≈ 0.197 µM) | MIC (Candida parapsilosis [22]): 0.5 µg/mL (≈ 0.394 µM) | MIC (Nakaseomyces glabratus [23]): 0.016 µg/mL (≈ 0.0126 µM) | Activity (Nakaseomyces glabratus [24]): 2.47 mg/kg | Activity (Candida albicans [25]): 5.63 mg/kg | MIC (Candida parapsilosis [26]): 1 µg/mL (≈ 0.787 µM) | Ratio [27]: 7.73 | MIC (Candida parapsilosis [28]): 1 µg/mL (≈ 0.787 µM) | Activity (Candida parapsilosis [29]): 32.3 mg/kg | Ratio [30]: 1981 | MIC (Nakaseomyces glabratus [31]): 0.016 µg/mL (≈ 0.0126 µM) | MIC (Nakaseomyces glabratus [32]): 0.06 µg/mL (≈ 0.0472 µM) | MIC (Candida parapsilosis [33]): 0.5 µg/mL (≈ 0.394 µM) | Ratio [34]: 3090 | AUC(0-t) at 24 h [35]: 520 µg·h/mL | Emax (Candida parapsilosis [36]): 4.8 log10 CFU/kidneys | ED50 (Candida parapsilosis [36]; Lodderomyces parapsilosis): 2.6 mg/kg | MIC (Candida parapsilosis [37]): 0.25 µg/mL (≈ 0.197 µM) | MIC (Candida parapsilosis [38]): 0.5 µg/mL (≈ 0.394 µM)
